Measurements of several laboratories.
Protocols differ between the studies behind these lines. Values after ≈ are worked out from the molar mass of the structure shown.

Nc1ccn([C@@H]2CS[C@H](CO)O2)c(=O)n1  IC50 (Hepatitis B virus; viral replication, qPCR; HepG2.2.15; 6 days): 7370 nM
Cl.NCCc1ccccc1Oc1ccc(-c2noc(-c3ccc(O)cc3)n2)cc1  MIC (Clostridioides difficile; microbial growth, broth dilution; 48 h): 8 µg/mL
COc1c(N2C[C@@H]3CCCN[C@@H]3C2)c(F)cc2c(=O)c(C(=O)O)cn(C3CC3)c12  MIC90 (Aliivibrio fischeri; microbial growth): 0.06 µg/mL (≈ 0.149 µM)
Cc1ccc(C)n1-c1ccc(-c2n[nH]c(=S)[nH]2)cc1  MIC (Saccharomyces cerevisiae; microbial growth, broth dilution; ATCC9763): > 500 µg/mL
O=C(N/N=C/c1ccc([N+](=O)[O-])o1)c1ccc(O)cc1  MIC90 (Aliivibrio fischeri; microbial growth): 7.8 µg/mL (≈ 28.3 µM)
O=C(Nc1cc(F)c(F)c(F)c1)c1ccc(F)c(S(=O)(=O)NCc2ccc(B(O)O)cc2)c1  EC50 (Hepatitis B virus; viral replication, inhibitor, qPCR; HePAD38; 6 days): 380 nM
O=C(O)CCc1ccccc1Oc1ccc(-c2noc(-c3ccc(O)cc3)n2)cc1  MIC (Clostridioides difficile; microbial growth, broth dilution; 48 h): 4 µg/mL (≈ 9.94 µM)
CC1(C)OB(c2ccc(CNS(=O)(=O)c3cc(C(=O)Nc4cc(F)c(F)c(F)c4)ccc3F)cc2)OC1(C)C  EC50 (Hepatitis B virus; viral replication, inhibitor, qPCR; HePAD38; 6 days): 490 nM
Cc1ccc(C)n1-c1ccc(-c2nnc(-c3ccccc3[N+](=O)[O-])[nH]2)cc1  MIC (Saccharomyces cerevisiae; microbial growth, broth dilution; ATCC9763): 31.2 µg/mL (≈ 87 µM)
O=C(O)CNc1ccc(-c2nc(-c3ccc(Oc4ccccc4)cc3)no2)cc1  MIC (Clostridioides difficile; microbial growth, broth dilution; 48 h): 13 µg/mL (≈ 33.6 µM)
